How the values were obtained:
LAT1 [1] = target: T1, LAT1 (Homo sapiens, UniProt Q01650); assay: Inhibition of L-[14C]leucine uptake in HEK293-hLAT1 cells; format: cell-based
Outline: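 HEK293-hLAT1 cells grown 2 days on poly-D-lysine, then preincubated 10 min at 37 °C in Na⁺-free choline-HBSS (HEPES, pH 7.4). L-[¹⁴C]leucine (1–400 µM) uptake for 1 min, with test compound added from DMSO alongside the substrate at two levels (0.1/0.5 or 1/5 µM) or with DMSO alone. Cells washed ice-cold, lysed in NaOH, counted by scintillation, normalised to BCA protein. Michaelis–Menten and Lineweaver–Burk fits gave Ki; mean ± S.D., n = 4.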
Target sequence in this assay (Q01650 whole entry): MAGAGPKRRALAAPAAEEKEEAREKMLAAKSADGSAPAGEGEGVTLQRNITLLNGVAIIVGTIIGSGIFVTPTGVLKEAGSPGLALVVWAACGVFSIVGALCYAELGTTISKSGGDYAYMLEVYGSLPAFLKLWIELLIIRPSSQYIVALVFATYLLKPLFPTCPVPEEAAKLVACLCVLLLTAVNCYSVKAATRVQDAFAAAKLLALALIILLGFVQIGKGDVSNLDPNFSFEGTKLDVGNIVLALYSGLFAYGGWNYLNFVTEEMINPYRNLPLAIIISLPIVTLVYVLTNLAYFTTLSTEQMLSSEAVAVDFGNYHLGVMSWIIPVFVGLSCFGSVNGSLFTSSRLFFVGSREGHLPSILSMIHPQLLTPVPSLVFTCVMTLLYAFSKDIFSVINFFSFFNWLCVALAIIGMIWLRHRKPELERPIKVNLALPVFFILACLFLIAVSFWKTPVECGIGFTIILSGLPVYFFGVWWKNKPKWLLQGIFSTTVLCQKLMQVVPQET
Target sequence in this assay (P08195 103-630 partner): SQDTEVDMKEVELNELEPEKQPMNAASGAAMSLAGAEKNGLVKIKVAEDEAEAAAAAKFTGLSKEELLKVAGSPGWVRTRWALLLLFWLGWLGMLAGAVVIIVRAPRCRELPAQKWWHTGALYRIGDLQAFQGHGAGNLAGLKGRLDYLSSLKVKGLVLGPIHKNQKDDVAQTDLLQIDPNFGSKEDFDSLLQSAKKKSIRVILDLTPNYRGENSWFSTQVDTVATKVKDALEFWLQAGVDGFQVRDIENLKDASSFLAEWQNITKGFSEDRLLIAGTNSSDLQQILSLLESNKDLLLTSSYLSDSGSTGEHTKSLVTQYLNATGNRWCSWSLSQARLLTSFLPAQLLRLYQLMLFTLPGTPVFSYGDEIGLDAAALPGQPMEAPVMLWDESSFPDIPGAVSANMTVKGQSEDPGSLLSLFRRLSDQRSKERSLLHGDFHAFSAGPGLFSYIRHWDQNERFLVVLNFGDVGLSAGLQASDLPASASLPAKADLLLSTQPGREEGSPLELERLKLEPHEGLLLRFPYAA

human LAT2 = human LAT2 (Homo sapiens, UniProt Q9UHI5); assay: Inhibition of L-[14C]alanine uptake in HEK293-hLAT2 cells; format: cell-based; details: 0.1, 1 and 10 µM compound, 1 µM L-[14C]alanine
Outline: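 Stable HEK293-hLAT2 cells were seeded at 2.4 × 10⁵ cells/well on poly-D-lysine and grown 2 days. They were pre-incubated 10 min at 37 °C in Na⁺-free HBSS (choline chloride, 25 mM HEPES, pH 7.4). Uptake of 1 µM L-[¹⁴C]alanine ran for 1 min, with test compound (from DMSO stocks) added together with substrate. Cells were washed ice-cold, lysed in 0.1 N NaOH, counted by liquid scintillation, and lysate protein was measured by BCA.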

HEK293-hLAT1 cells = assay: Cell proliferation assay; format: cell-based; details: Homo sapiens, 72 h, read-out: GI50 (proliferation)
Outline: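 HEK293 cells stably expressing human LAT1, kept in MEM with 10% FBS, non-essential amino acids and G418 (0.9 mg/mL) at 37 °C and 5% CO₂. Seeded at 1.5 × 10³ cells/well on poly-D-lysine and treated next day with test compound (0.003–30 µM) for 72 h. CCK-8 read-out. Inhibition = (C–T)/(C–T₀) × 100, with T₀ at 0 h. GI50 from curve fit; mean ± S.D., n = 4.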

HEK293-hLAT2 cells = assay: Cell proliferation assay; format: cell-based, human; details: 72 h, 0.003-30 µM
Outline: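 HEK293 cells stably expressing human LAT2, kept under G418 selection at 37 °C and 5% CO₂, were seeded at 1.5 × 10³ cells/well on poly-D-lysine. Next day they were exposed to test compound for 72 h, and cell number was read with CCK-8. Inhibition was calculated as (C – T)/(C – T₀) × 100, with T₀ taken at 0 h. GI₅₀ is the concentration giving 50% inhibition. Mean ± S.D., n = 4.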

LAT1 [2] = target: T1, LAT1; assay: Sustained inhibition assay; format: cell-based; details: reduction in inhibition over first 10 min after washout relative to 0 min
Outline: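 HEK293-hLAT1 cells exposed to test compound or 0.6% DMSO control in culture medium for 30 min at 37 °C. Washed three times and kept in fresh medium for 0, 10, 20, 30 or 60 min or 24 h. Then rinsed with Na⁺-free HBSS and given 1 µM L-[¹⁴C]leucine for 1 min. Uptake taken as % of control at each time. Reduction rate = (%uptake 10 min – %uptake 0 min)/(100 – %uptake 0 min) × 100. Three independent experiments, each in quadruplicate.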
Target sequence in this assay (Q01650 whole entry): as the sequence (Q01650 whole entry) above
Target sequence in this assay (P08195 103-630 partner): as the sequence (P08195 103-630 partner) above

LAT1 [3] = target: T1, LAT1; assay: Temperature-dependent uptake of 14C-labeled compound in HEK293-hLAT1 cells; format: cell-based; details: 1 µM 14C-labeled compound, 1 min, 37 °C vs on ice
Outline: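 HEK293-hLAT1 cells in Na⁺-free HBSS given 1 µM ¹⁴C-labelled test compound, or 1 µM L-[¹⁴C]leucine for comparison, for 1 min on ice or at 37 °C. Cell-associated radioactivity measured by scintillation counting of the lysate.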
Target sequence in this assay (Q01650 whole entry): as the sequence (Q01650 whole entry) above
Target sequence in this assay (P08195 103-630 partner): as the sequence (P08195 103-630 partner) above

LAT1 [4] = target: T1, LAT1; assay: Xenopus oocyte expression system, L-[14C]leucine uptake by LAT1; format: cell-based; details: 50 µM substrate, 30 min, Na+-free
Outline: (§1)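 Defolliculated Xenopus laevis oocytes injected with transporter cRNA (25 ng/oocyte) plus equimolar 4F2hc cRNA, and assayed 2–4 days later. Uptake of 50 µM L-[¹⁴C]leucine at room temperature with test compound at 1 or 10 µM. Buffers were ND96 (pH 7.5) or a Na⁺-free version with choline chloride in place of NaCl. Scintillation counting; mean ± S.D., n = 5–13, three oocyte batches.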
Target sequence in this assay (Q01650 whole entry): as the sequence (Q01650 whole entry) above
Target sequence in this assay (P08195 102-630 partner): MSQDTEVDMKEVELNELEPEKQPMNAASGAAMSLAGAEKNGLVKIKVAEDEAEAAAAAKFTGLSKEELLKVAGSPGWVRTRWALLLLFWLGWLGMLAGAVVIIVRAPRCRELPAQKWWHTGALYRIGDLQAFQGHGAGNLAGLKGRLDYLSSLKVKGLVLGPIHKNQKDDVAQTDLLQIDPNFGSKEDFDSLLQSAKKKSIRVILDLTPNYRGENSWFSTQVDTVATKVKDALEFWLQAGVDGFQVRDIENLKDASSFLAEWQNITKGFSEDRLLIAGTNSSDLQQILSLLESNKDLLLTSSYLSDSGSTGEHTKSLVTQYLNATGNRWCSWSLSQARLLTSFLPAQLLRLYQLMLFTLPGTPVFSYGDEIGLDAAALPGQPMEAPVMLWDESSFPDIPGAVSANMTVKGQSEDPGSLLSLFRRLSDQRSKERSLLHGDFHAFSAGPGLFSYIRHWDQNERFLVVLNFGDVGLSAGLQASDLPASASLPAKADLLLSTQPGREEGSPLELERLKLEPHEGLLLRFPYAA

LAT2 = LAT2 (Homo sapiens, UniProt Q9UHI5); assay: Xenopus oocyte expression system, L-[14C]alanine uptake by LAT2; format: cell-based; details: 1 and 10 µM compound; 50 µM substrate; 30 min
Outline: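 Defolliculated Xenopus laevis oocytes were injected with polyadenylated human LAT2 cRNA (25 ng/oocyte) plus equimolar 4F2hc cRNA. Water-injected oocytes served as controls. After 2–4 days, oocytes took up 50 µM ¹⁴C-labelled substrate for 30 min at room temperature, with or without test compound, in ND96 (pH 7.5) or its Na⁺-free choline chloride version. Radioactivity was determined by liquid scintillation counting.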

LAT3 = LAT3 (Homo sapiens, UniProt O75387); assay: Xenopus oocyte expression system, L-[14C]leucine uptake by LAT3; format: cell-based; details: 1 and 10 µM compound; 50 µM substrate; 30 min
Outline: (§2)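 Defolliculated Xenopus laevis oocytes injected with transporter cRNA (25 ng/oocyte), assayed 2–4 days after injection. Uptake at room temperature of 50 µM radiolabelled substrate with test compound at 1 or 10 µM. Buffers were ND96 (pH 7.5) for Na⁺-dependent transport, or a Na⁺-free version with choline chloride. Scintillation counting; mean ± S.D., n = 5–13, three independent oocyte batches.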

LAT4 = LAT4 (Homo sapiens, UniProt Q8N370); assay: Xenopus oocyte expression system, L-[14C]leucine uptake by LAT4; format: cell-based; details: 1 and 10 µM compound; 50 µM substrate; 30 min
Outline: as §2

y^+LAT1 = y^+LAT1 (Homo sapiens, UniProt Q9UM01); assay: Xenopus oocyte expression system, L-[14C]leucine uptake by y+LAT1; format: cell-based; details: 1 and 10 µM compound; 50 µM substrate; 30 min; ND96
Outline: as §1

y^+LAT2 = y^+LAT2 (Homo sapiens, UniProt Q92536); assay: Xenopus oocyte expression system, L-[14C]leucine uptake by y+LAT2; format: cell-based; details: 1 and 10 µM compound; 50 µM substrate; 30 min; ND96
Outline: as §1

ATB^0,+ = ATB^0,+ (Homo sapiens, UniProt Q9UN76); assay: Xenopus oocyte expression system, L-[14C]leucine uptake by ATB0,+; format: cell-based; details: 1 and 10 µM compound; 50 µM substrate; 30 min; ND96
ATB^0,+, sequence (Q9UN76 whole entry): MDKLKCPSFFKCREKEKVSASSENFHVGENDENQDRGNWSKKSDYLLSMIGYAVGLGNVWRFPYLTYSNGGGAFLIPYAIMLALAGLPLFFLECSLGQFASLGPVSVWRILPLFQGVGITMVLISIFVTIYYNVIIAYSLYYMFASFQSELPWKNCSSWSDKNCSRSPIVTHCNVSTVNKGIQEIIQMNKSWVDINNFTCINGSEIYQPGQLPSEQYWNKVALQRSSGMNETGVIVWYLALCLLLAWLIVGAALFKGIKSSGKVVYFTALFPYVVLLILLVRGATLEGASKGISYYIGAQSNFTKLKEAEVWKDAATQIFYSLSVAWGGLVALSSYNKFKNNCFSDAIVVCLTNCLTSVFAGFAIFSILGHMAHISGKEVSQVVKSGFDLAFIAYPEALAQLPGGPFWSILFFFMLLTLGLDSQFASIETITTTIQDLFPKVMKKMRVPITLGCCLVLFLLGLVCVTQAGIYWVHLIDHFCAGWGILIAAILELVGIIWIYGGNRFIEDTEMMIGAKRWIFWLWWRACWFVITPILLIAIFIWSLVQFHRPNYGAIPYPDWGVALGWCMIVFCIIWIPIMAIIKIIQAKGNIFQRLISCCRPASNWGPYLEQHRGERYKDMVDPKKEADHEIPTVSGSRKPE
Outline: (§3)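 Defolliculated Xenopus laevis oocytes injected with transporter cRNA (25 ng/oocyte) or with water as control, assayed 2–4 days after injection. Uptake over 30 min at room temperature of 50 µM labelled substrate: L-[¹⁴C]leucine for ATB0,+, L-[¹⁴C]tyrosine for TAT1, L-[¹⁴C]cystine for b0,+. Test compound at 1 or 10 µM. Scintillation counting; mean ± S.D., n = 5–13, three oocyte batches.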

B^0AT1 = B^0AT1 (Homo sapiens, UniProt Q695T7); assay: Xenopus oocyte expression system, L-[14C]leucine uptake by B0AT1; format: cell-based; details: 1 and 10 µM compound; 50 µM substrate; 30 min; ND96
Outline: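 B⁰AT1 cRNA (25 ng/oocyte) co-injected with equimolar collectrin cRNA into defolliculated Xenopus laevis oocytes, assayed 2–4 days later. Uptake of 50 µM L-[¹⁴C]leucine over 30 min at room temperature in ND96 (pH 7.5), with test compound at 1 or 10 µM. Water-injected oocytes served as controls. Scintillation counting; mean ± S.D., n = 5–13, three oocyte batches.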

TAT1 = TAT1 (Homo sapiens, UniProt Q8TF71); assay: Xenopus oocyte expression system, L-[14C]tyrosine uptake by TAT1; format: cell-based; details: 1 and 10 µM compound; 50 µM substrate; 30 min; Na+-free
Outline: as §3

b^0,+ = assay: Xenopus oocyte expression system, L-[14C]cystine uptake by b0,+; format: cell-based; details: 1 and 10 µM compound; 50 µM substrate; 30 min; Na+-free
Outline: as §3

ASCT1 = ASCT1 (Homo sapiens, UniProt P43007); assay: Xenopus oocyte expression system, L-[14C]alanine uptake by ASCT1; format: cell-based; details: 1 and 10 µM compound; 50 µM substrate; 30 min; ND96
ASCT1, sequence (P43007 whole entry): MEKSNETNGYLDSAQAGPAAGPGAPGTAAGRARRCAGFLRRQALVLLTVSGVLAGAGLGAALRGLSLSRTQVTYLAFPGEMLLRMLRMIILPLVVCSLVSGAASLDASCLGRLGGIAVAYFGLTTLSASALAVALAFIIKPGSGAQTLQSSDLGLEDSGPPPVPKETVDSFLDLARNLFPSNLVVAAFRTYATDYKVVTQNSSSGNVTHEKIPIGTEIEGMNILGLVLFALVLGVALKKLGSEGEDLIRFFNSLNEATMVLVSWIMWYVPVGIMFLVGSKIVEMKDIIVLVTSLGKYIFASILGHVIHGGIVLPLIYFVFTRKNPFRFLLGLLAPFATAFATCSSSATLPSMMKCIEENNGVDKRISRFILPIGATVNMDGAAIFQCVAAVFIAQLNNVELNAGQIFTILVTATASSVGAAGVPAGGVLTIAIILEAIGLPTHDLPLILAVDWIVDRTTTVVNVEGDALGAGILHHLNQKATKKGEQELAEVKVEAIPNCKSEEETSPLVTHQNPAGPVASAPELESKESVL
Outline: as §2

ASCT2 = ASCT2 (Homo sapiens, UniProt Q15758); assay: Xenopus oocyte expression system, L-[14C]alanine uptake by ASCT2; format: cell-based; details: 1 and 10 µM compound; 50 µM substrate; 30 min; ND96
ASCT2, sequence (Q15758 whole entry): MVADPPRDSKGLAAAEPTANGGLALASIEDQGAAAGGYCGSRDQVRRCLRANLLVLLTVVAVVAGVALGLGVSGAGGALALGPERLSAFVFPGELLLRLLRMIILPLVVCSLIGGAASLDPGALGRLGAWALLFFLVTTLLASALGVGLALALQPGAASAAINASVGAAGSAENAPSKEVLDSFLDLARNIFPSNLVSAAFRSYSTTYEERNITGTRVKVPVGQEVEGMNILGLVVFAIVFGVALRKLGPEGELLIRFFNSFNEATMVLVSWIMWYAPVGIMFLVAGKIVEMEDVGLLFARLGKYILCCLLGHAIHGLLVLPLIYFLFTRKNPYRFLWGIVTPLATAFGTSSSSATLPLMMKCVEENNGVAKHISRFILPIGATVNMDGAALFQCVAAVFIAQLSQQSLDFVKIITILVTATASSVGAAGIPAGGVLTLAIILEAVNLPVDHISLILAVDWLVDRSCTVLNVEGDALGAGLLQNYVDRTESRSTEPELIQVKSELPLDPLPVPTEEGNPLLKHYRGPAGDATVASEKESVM
Outline: as §2

SNAT1 = SNAT1 (Homo sapiens, UniProt Q9H2H9); assay: Xenopus oocyte expression system, L-[14C]alanine uptake by SNAT1; format: cell-based; details: 1 and 10 µM compound; 50 µM substrate; 30 min; ND96
SNAT1, sequence (Q9H2H9 whole entry): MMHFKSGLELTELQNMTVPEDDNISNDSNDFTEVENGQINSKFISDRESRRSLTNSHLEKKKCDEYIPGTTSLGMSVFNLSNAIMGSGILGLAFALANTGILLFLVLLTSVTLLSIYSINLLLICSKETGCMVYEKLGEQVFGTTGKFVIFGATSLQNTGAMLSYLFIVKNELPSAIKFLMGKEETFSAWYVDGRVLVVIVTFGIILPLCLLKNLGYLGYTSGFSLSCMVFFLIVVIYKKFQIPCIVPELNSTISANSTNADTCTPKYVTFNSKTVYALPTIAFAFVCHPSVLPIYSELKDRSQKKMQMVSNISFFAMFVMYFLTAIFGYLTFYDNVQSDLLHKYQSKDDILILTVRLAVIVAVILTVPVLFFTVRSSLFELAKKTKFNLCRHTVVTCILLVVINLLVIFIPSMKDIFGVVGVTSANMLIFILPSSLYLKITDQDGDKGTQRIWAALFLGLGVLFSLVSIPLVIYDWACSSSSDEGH
Outline: as §2

SNAT2 = SNAT2 (Homo sapiens, UniProt Q96QD8); assay: Xenopus oocyte expression system, L-[14C]alanine uptake by SNAT2; format: cell-based; details: 1 and 10 µM compound; 50 µM substrate; 30 min; ND96
Outline: as §2

SNAT3 = SNAT3 (Homo sapiens, UniProt Q99624); assay: Xenopus oocyte expression system, L-[14C]glutamine uptake by SNAT3; format: cell-based; details: 1 and 10 µM compound; 50 µM substrate; 30 min; ND96
Outline: as §2

SNAT4 = SNAT4 (Homo sapiens, UniProt Q969I6); assay: Xenopus oocyte expression system, L-[14C]alanine uptake by SNAT4; format: cell-based; details: 10 µM compound; 50 µM substrate; 30 min; ND96
Outline: as §2

SNAT5 = SNAT5 (Homo sapiens, UniProt Q8WUX1); assay: Xenopus oocyte expression system, L-[14C]glutamine uptake by SNAT5; format: cell-based; details: 1 and 10 µM compound; 50 µM substrate; 30 min; ND96
SNAT5, sequence (Q8WUX1 whole entry): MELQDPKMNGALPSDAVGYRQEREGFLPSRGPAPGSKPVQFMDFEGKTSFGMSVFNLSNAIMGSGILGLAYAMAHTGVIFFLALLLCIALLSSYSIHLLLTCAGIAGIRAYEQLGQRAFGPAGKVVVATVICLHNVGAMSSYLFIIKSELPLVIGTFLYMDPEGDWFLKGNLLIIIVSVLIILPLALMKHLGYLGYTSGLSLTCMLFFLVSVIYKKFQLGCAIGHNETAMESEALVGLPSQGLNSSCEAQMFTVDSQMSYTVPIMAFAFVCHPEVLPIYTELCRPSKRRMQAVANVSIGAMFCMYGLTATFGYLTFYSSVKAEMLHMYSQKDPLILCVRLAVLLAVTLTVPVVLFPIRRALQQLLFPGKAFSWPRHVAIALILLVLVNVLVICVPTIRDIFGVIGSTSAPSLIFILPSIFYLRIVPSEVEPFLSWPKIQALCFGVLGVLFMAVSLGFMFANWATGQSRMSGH
Outline: as §2

S2-LAT1 cells = details: LAT1-expressing cells; cited from earlier work
S2-LAT2 cells = details: LAT2-expressing cells; cited from earlier work
biliary tract cancer = details: phase II, patients with biliary tract cancer; cited from earlier work
[5] = patients with advanced solid tumors; cited from earlier work
[6] = liver; cited from earlier work
[7] = tested on: LAT1, LAT2, LAT3, LAT4, B^0AT1, ATB^0,+; details: cited from earlier work

Nc1cc(COc2c(Cl)cc(C[C@H](N)C(=O)O)cc2Cl)c2oc(-c3ccccc3)nc2c1 [nanvuranlat, (2S)-2-amino-3-[4-[(5-amino-2-phenyl-1,3-benzoxazol-7-yl)methoxy]-3,5-dichlorophenyl]propanoic acid]
Ki (LAT1 [1]): 38.7 ± 5.1 nM | Inhibition of LAT1-mediated L-[14C]leucine uptake (LAT1 [1]; 0.1, 1 and 10 µM compound, 1 µM L-[14C]leucine, HEK293-hLAT1): inhibited LAT1 in a concentration-dependent manner | Mode of LAT1 inhibition (Lineweaver-Burk plot) (LAT1 [1]; HEK293-hLAT1, L-[14C]leucine): competitive inhibitors | Inhibition of LAT2-mediated L-[14C]alanine uptake (human LAT2): neither compound exhibited inhibitory effects on LAT2 | GI50 (HEK293-hLAT1 cells): 1830 ± 310 nM | Inhibition of proliferation (HEK293-hLAT2 cells): neither compound exhibited an inhibitory effect | Inhibition reduction rate (LAT1 [2]): 29.8% | Temperature dependence of cell-associated radioactivity (transport by LAT1) (LAT1 [3]): not transported by LAT1 | Inhibition of LAT1-mediated L-[14C]leucine uptake (LAT1 [4]; 1 µM compound): significantly inhibited | Inhibition of LAT1-mediated L-[14C]leucine uptake (LAT1 [4]; 10 µM compound): significantly inhibited | Inhibition of LAT2-mediated L-[14C]alanine uptake (LAT2): neither nanvuranlat nor N-acetyl-nanvuranlat inhibited | Inhibition of LAT3-mediated L-[14C]leucine uptake (LAT3): no inhibitory effects | Inhibition of LAT4-mediated L-[14C]leucine uptake (LAT4): no inhibitory effects | Inhibition of y+LAT1-mediated L-[14C]leucine uptake (y^+LAT1): Neither compound inhibited | Inhibition of y+LAT2-mediated L-[14C]leucine uptake (y^+LAT2): Neither compound inhibited | Inhibition of ATB0,+-mediated L-[14C]leucine uptake (ATB^0,+): Neither compound inhibited | Inhibition of B0AT1-mediated L-[14C]leucine uptake (B^0AT1): Neither compound inhibited | Inhibition of TAT1-mediated L-[14C]tyrosine uptake (TAT1): Neither compound inhibited | Inhibition of b0,+-mediated L-[14C]cystine uptake (b^0,+): Neither compound inhibited | Inhibition of ASCT1-mediated L-[14C]alanine uptake (ASCT1): no significant inhibition | Inhibition of ASCT2-mediated L-[14C]alanine uptake (ASCT2): no significant inhibition | Inhibition of SNAT1-mediated L-[14C]alanine uptake (SNAT1): no significant inhibition | Inhibition of SNAT2-mediated L-[14C]alanine uptake (SNAT2): no significant inhibition | Inhibition of SNAT3-mediated L-[14C]glutamine uptake (SNAT3): no significant inhibition | Inhibition of SNAT4-mediated L-[14C]alanine uptake (SNAT4): non-significant trend towards inhibition | Inhibition of SNAT5-mediated L-[14C]glutamine uptake (SNAT5): no significant inhibition | Growth inhibition of S2-LAT1 cells (S2-LAT1 cells): potently inhibited the growth | Growth inhibition of S2-LAT2 cells (S2-LAT2 cells): minimal effects | Primary endpoint (progression-free survival) (biliary tract cancer): met its primary endpoint of improving progression-free survival | Safety profile in clinical trials [5]: acceptable safety profile | Metabolism [6]: rapidly metabolized to its N-acetyl derivative in the liver

NC1(C(=O)O)CC2CCC1C2 (centres unmarked) [BCH]
Transporters inhibited [7]: inhibit not only all system L transporters (LAT1, LAT2, LAT3, LAT4) but also B^0AT1 (system B^0) and ATB^0,+ (system B^0,+)
